Results: ChEMBL document CHEMBL1158443, “Discovery of novel lipophilic inhibitors of OXA-10 enzyme (class D beta-lactamase) by screening amino analogs and homologs of citrate and isocitrate” (Bioorg Med Chem Lett, 2009)

T1: Imipenem-hydrolyzing beta-lactamase (Enterobacter cloacae) (UniProt P52663)
T1 sequence (whole entry): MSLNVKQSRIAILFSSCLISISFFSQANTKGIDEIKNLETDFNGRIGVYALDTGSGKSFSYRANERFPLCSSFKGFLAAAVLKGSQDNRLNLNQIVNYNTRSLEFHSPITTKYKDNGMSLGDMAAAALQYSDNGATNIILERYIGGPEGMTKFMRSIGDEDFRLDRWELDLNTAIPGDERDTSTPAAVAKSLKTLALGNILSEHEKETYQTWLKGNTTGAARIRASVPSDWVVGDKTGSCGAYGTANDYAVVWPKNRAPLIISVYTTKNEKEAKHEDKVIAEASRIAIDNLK


Tests used:
[1] = biological target: Beta-lactamase OXA-10 (Pseudomonas aeruginosa) (UniProt P14489); experiment: Inhibition of Pseudomonas aeruginosa OXA10 beta-lactamase assessed as residual activity at 100 uM at pH 7 using phosphate buffer by spectrophotometry; values are per cent of control
[2] = biological target: Beta-lactamase (Bacillus licheniformis) (UniProt P00808); experiment: Inhibition of Bacillus licheniformis BS3 beta-lactamase assessed as residual activity at 100 uM at pH 5 using acetate buffer by spectrophotometry; values are per cent of control
Chain of Beta-lactamase (Bacillus licheniformis) (P00808 whole entry): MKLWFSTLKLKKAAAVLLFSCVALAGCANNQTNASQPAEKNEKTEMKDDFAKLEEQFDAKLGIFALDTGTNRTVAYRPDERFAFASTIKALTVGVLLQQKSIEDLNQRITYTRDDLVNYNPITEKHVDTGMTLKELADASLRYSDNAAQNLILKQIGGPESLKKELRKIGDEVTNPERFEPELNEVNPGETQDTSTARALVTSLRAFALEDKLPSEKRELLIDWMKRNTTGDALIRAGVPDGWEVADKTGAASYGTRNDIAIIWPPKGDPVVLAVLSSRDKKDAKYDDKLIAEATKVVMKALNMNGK

[3] = Inhibition of TEM1 beta-lactamase assessed as residual activity at 100 uM at pH 7 using phosphate buffer by spectrophotometry; values are per cent of control
[4] = biological target: Beta-lactamase OXA-10 (Pseudomonas aeruginosa) (UniProt P14489); experiment: Inhibition of Pseudomonas aeruginosa OXA10 beta-lactamase assessed as residual activity at 100 uM at pH 5 using acetate buffer by spectrophotometry; values are per cent of control
[5] = biological target: T1, Imipenem-hydrolyzing beta-lactamase (Enterobacter cloacae); experiment: Inhibition of Enterobacter cloacae NMCA beta-lactamase assessed as residual activity at 100 uM at pH 7 using phosphate buffer by spectrophotometry; values are per cent of control
[6] = biological target: Beta-lactamase VIM-4 (Pseudomonas aeruginosa) (UniProt Q8KRJ3); experiment: Inhibition of Pseudomonas aeruginosa VIM4 beta-lactamase assessed as residual activity at 100 uM at pH 7 using HEPES buffer by spectrophotometry; values are per cent of control
[7] = Inhibition of TEM1 beta-lactamase assessed as residual activity at 100 uM at pH 5 using acetate buffer by spectrophotometry; values are per cent of control
[8] = biological target: Beta-lactamase (Enterobacter cloacae) (UniProt P05364); experiment: Inhibition of Enterobacter cloacae P99 beta-lactamase assessed as residual activity at 100 uM at pH 7 using phosphate buffer by spectrophotometry; values are per cent of control
Chain of Beta-lactamase (Enterobacter cloacae) (P05364 21-381 limits assumed): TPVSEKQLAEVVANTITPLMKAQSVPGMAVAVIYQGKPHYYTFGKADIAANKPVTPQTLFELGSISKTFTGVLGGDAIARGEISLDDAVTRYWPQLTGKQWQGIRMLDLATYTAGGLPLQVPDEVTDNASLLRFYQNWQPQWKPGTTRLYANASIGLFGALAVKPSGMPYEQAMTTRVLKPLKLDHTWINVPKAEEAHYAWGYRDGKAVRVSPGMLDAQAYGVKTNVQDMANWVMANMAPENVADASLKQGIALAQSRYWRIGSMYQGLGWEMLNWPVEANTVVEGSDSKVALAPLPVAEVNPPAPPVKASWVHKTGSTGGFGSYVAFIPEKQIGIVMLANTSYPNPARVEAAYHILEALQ

Bacillus cereus [9] = experiment: Inhibition of Bacillus cereus BC2 beta-lactamase assessed as residual activity at 100 uM at pH 5 using acetate buffer by spectrophotometry; values are per cent of control
[10] = biological target: Beta-lactamase (Enterobacter cloacae) (UniProt P05364); experiment: Inhibition of Enterobacter cloacae P99 beta-lactamase assessed as residual activity at 100 uM at pH 5 using acetate buffer by spectrophotometry; values are per cent of control
[11] = biological target: T1, Imipenem-hydrolyzing beta-lactamase (Enterobacter cloacae); experiment: Inhibition of Enterobacter cloacae NMCA beta-lactamase assessed as residual activity at 100 uM at pH 5 using acetate buffer by spectrophotometry; values are per cent of control
[12] = biological target: Beta-lactamase (Bacillus licheniformis) (UniProt P00808); experiment: Inhibition of Bacillus licheniformis BS3 beta-lactamase assessed as residual activity at 100 uM at pH 7 using phosphate buffer by spectrophotometry; values are per cent of control
Bacillus cereus [13] = experiment: Inhibition of Bacillus cereus BC2 beta-lactamase assessed as residual activity at 100 uM at pH 7 using HEPES buffer by spectrophotometry; values are per cent of control
[14] = Activity of TEM1 beta-lactamase
[15] = biological target: T1, Imipenem-hydrolyzing beta-lactamase (Enterobacter cloacae); experiment: Ratio of Kcat to Km for Enterobacter cloacae NMCA beta-lactamase
[16] = biological target: Beta-lactamase OXA-10 (Pseudomonas aeruginosa) (UniProt P14489); experiment: Ratio of Kcat to Km for Pseudomonas aeruginosa OXA10 beta-lactamase
Bacillus cereus [17] = experiment: Activity of Bacillus cereus BC2 beta-lactamase
[18] = Ratio of Kcat to Km for TEM1 beta-lactamase
Bacillus cereus [19] = experiment: Ratio of Kcat to Km for Bacillus cereus BC2 beta-lactamase
[20] = biological target: Beta-lactamase VIM-4 (Pseudomonas aeruginosa) (UniProt Q8KRJ3); experiment: Ratio of Kcat to Km for Pseudomonas aeruginosa VIM4 beta-lactamase
Beta-lactamase OXA-10 [21] = biological target: T2, Beta-lactamase OXA-10 (Pseudomonas aeruginosa, UniProt P14489); experiment: Inactivation of Pseudomonas aeruginosa OXA10 beta-lactamase at pH 7
[22] = Competitive inhibition of TEM1 beta-lactamase at pH 5
Procedure, shortened: (§1)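 Ki came from plotting v0/vi against inhibitor concentration. v0/vi is the ratio of nitrocefin hydrolysis rates without and with inhibitor, monitored spectrophotometrically at 482 nm. Enzyme (1-100 nM) was preincubated with inhibitor for 30 min at 37 °C in the buffer for the stated pH.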

Beta-lactamase OXA-10 [23] = biological target: T2, Beta-lactamase OXA-10; experiment: Competitive inhibition of Pseudomonas aeruginosa OXA10 beta-lactamase at pH 7
Procedure, shortened: as §1

Beta-lactamase = Beta-lactamase (Bacillus licheniformis, UniProt P00808); experiment: Inhibition of Bacillus licheniformis BS3 beta-lactamase at pH 5
Chain of Beta-lactamase (P00808 whole entry): as the sequence (P00808 whole entry) above

[24] = tested on: O=C(Cc1cccs1)N[C@@H]1C(=O)N2C(C(=O)O)=C(/C=C/c3ccc([N+](=O)[O-])cc3[N+](=O)[O-])CS[C@H]12; experiment: Activity of Pseudomonas aeruginosa VIM4 beta-lactamase
[25] = substrate: O=C(Cc1cccs1)N[C@@H]1C(=O)N2C(C(=O)O)=C(/C=C/c3ccc([N+](=O)[O-])cc3[N+](=O)[O-])CS[C@H]12; experiment: Activity of Enterobacter cloacae NMCA beta-lactamase
[26] = substrate: O=C(Cc1cccs1)N[C@@H]1C(=O)N2C(C(=O)O)=C(/C=C/c3ccc([N+](=O)[O-])cc3[N+](=O)[O-])CS[C@H]12; experiment: Activity of Pseudomonas aeruginosa OXA10 beta-lactamase

| Molecule | residual activity [1] [%] | residual activity [3] [%] | residual activity [5] [%] | residual activity [6] [%] | residual activity [8] [%] | residual activity (Bacillus cereus [9]) [%] | residual activity [12] [%] | other results |
| --- | --- | --- | --- | --- | --- | --- | --- | --- |
| CCOC(=O)CCC1(C(=O)OCC)CCC(=O)N1 (configuration not stated) | 97 | 94 | 100 | 96 | 100 | 100 | 85 | residual activity [2]: 96%; residual activity [4]: 98%; residual activity [7]: 80%; residual activity [10]: 100%; residual activity [11]: 100% |
| COC(=O)C(N)(CC(=O)OCc1ccccc1)CC(=O)OCc1ccccc1 | 100 | 81 | 63 | – | 100 | 93 | 100 | residual activity (Bacillus cereus [13]): 100% |
| O=C(Cc1cccs1)N[C@@H]1C(=O)N2C(C(=O)O)=C(/C=C/c3ccc([N+](=O)[O-])cc3[N+](=O)[O-])CS[C@H]12 | – | – | – | – | – | – | – | Km [14]: 20 µM; kcat [14]: 50 s⁻¹; Ratio [15]: 3.5 ×10⁶ /M/s; Ratio [16]: 2 ×10⁷ /M/s; Km (Bacillus cereus [17]): 10 µM; kcat (Bacillus cereus [17]): 40 s⁻¹; Ratio [18]: 2.5 ×10⁶ /M/s; Ratio (Bacillus cereus [19]): 4 ×10⁶ /M/s; Ratio [20]: 4 ×10⁶ /M/s |
| NC(CC(=O)OCc1ccccc1)(CC(=O)OCc1ccccc1)C(=O)OCc1ccccc1 | 10 | 100 | – | – | – | 90 | 100 | Ki (Beta-lactamase OXA-10 [21]): 95 µM |
| NC(CC(=O)O)(CC(=O)O)C(=O)O | – | 95 | – | 100 | 81 | – | 88 | Ki [22]: 150 µM |
| CCOC(=O)CC(N)(CC(=O)OCC)C(=O)OCC | – | 71 | – | – | 87 | 93 | 82 | residual activity (Bacillus cereus [13]): 92% |
| NC(C(=O)O)C(CC(=O)O)C(=O)O (configuration not stated) | 92 | 100 | 100 | 94 | 100 | 100 | 85 | residual activity [2]: 97%; residual activity [4]: 85%; residual activity [7]: 90%; residual activity [10]: 94%; residual activity [11]: 86% |
| COC(=O)CC(N)(CC(=O)OC)C(=O)O | 100 | 99 | 95 | 100 | 100 | 100 | 95 | residual activity (Bacillus cereus [13]): 100%; residual activity [2]: 100%; residual activity [4]: 79%; residual activity [7]: 87%; residual activity [10]: 73%; residual activity [11]: 99% |
| COC(=O)CC(CC(=O)OC)(NC(=O)Cc1ccccc1)C(=O)OC | – | – | – | – | – | – | – | residual activity (Bacillus cereus [13]): 100% |
| COC(=O)C(N)(CC(=O)O)CC(=O)O | 96 | 99 | 94 | 100 | 100 | 90 | 96 | residual activity (Bacillus cereus [13]): 100%; residual activity [2]: 97%; residual activity [4]: 83%; residual activity [7]: 92%; residual activity [10]: 93%; residual activity [11]: 96% |
| CCOC(=O)C1CC(=O)NC1C(=O)OCC (configuration not stated) | 91 | 100 | 100 | 94 | 100 | 100 | 100 | residual activity [2]: 100%; residual activity [4]: 87%; residual activity [7]: 86%; residual activity [10]: 100%; residual activity [11]: 93% |
| COC(=O)C(CC(=O)OCc1ccccc1)(CC(=O)OCc1ccccc1)NC(=O)COc1ccccc1 | 10 | – | – | – | – | – | – | – |
| O=C(O)CC(CC(=O)O)(NC(=O)COc1ccccc1)C(=O)O | 84 | 96 | 96 | 100 | 97 | 100 | 80 | residual activity [2]: 70%; residual activity [4]: 82%; residual activity [7]: 100%; residual activity [10]: 100%; residual activity [11]: 85% |
| COC(=O)CC(N)(CC(=O)OC)C(=O)OCc1ccccc1 | 100 | – | – | – | – | 100 | – | – |
| O=C(COc1ccccc1)NC(CC(=O)OCc1ccccc1)(CC(=O)OCc1ccccc1)C(=O)OCc1ccccc1 | 10 | – | – | – | – | – | – | Ki (Beta-lactamase OXA-10 [23]): 20 µM |
| O=C(O)CC(O)(CC(=O)O)C(=O)O [CITRIC ACID] | – | – | – | – | – | – | – | Ki (Beta-lactamase): 490 µM |
| Beta-lactamase VIM-4 (Pseudomonas aeruginosa) (from UniProt Q8KRJ3) | – | – | – | – | – | – | – | Km [24]: 10 µM; kcat [24]: 40 s⁻¹ |
| COC(=O)C(CC(=O)O)(CC(=O)O)NC(=O)COc1ccccc1 | 100 | 98 | 66 | 100 | 85 | 100 | 96 | residual activity (Bacillus cereus [13]): 86% |
| O=C(O)CC(C(=O)O)C(O)C(=O)O (configuration not stated) [ISOCITRATE] | – | – | – | – | – | – | – | Ki (Beta-lactamase): 2200 µM |
| Imipenem-hydrolyzing beta-lactamase (Enterobacter cloacae), P52663 (protein) MSLNVKQSRIAILFSSCLISISFFSQANTKGIDEIKNLETDFNGRIGVYALDTGSGKSFSYRANERFPLCSSFKGFLAAAVLKGSQDNRLNLNQIVNYNTRSLEFHSPITTKYKDNGMSLGDMAAAALQYSDNGATNIILERYIGGPEGMTKFMRSIGDEDFRLDRWELDLNTAIPGDERDTSTPAAVAKSLKTLALGNILSEHEKETYQTWLKGNTTGAARIRASVPSDWVVGDKTGSCGAYGTANDYAVVWPKNRAPLIISVYTTKNEKEAKHEDKVIAEASRIAIDNLK | – | – | – | – | – | – | – | Km [25]: 40 µM; kcat [25]: 130 s⁻¹ |
| Beta-lactamase OXA-10 (Pseudomonas aeruginosa), P14489 (protein) MKTFAAYVIIACLSSTALAGSITENTSWNKEFSAEAVNGVFVLCKSSSKSCATNDLARASKEYLPASTFKIPNAIIGLETGVIKNEHQVFKWDGKPRAMKQWERDLTLRGAIQVSAVPVFQQIAREVGEVRMQKYLKKFSYGNQNISGGIDKFWLEGQLRISAVNQVEFLESLYLNKLSASKENQLIVKEALVTEAAPEYLVHSKTGFSGVGTESNPGVAWWVGWVEKETEVYFFAFNMDIDNESKLPLRKSIPTKIMESEGIIGG | – | – | – | – | – | – | – | Km [26]: 20 µM; kcat [26]: 400 s⁻¹ |
